ChEMBL document CHEMBL1153549 (Antimicrob Agents Chemother, 2008)
Values after ≈ are worked out from the molar mass of the structure shown. Active and inactive are the calls of the source. No cut-off for these calls is given here.

Key:
Staphylococcus aureus [1] = test: Antibacterial activity against methicillin-resistant Staphylococcus aureus ATCC 33591 by standard checkerboard method in presence of pulmonar surfactant and 50 mg/liter Ca2+; type: functional, organism-based
Summary of the method: (§1)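 Checkerboard combination of antibiotic with pulmonary surfactant (Survanta) by CLSI broth microdilution in cation-adjusted Mueller-Hinton broth. The top surfactant level was 1 mg/ml, a 25-fold dilution of Survanta. For daptomycin, the broth carried 50 mg/liter Ca2+.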

Streptococcus pneumoniae [2] = test: Antibacterial activity against Streptococcus pneumoniae ATCC 49619 by standard checkerboard method in presence of pulmonar surfactant and 50 mg/liter Ca2+; type: functional, organism-based
Summary of the method: (§2)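 CLSI broth microdilution in cation-adjusted Mueller-Hinton broth combined with checkerboard of drug against pulmonary surfactant up to 1 mg/ml (25-fold dilution of Survanta); 50 mg/liter Ca2+ added for daptomycin only. Ratios of activity with vs without surfactant given as median and range of two separate experiments.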

Staphylococcus aureus [3] = test: Ratio of antibacterial activity against methicillin-resistant Staphylococcus aureus ATCC 33591 in presence of 1 mg/ml pulmonar surfactant and 50 mg/liter Ca2+ to antibacterial against methicillin-resistant Staphylococcus aureus ATCC 33591; type: functional
Summary of the method: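 Broth microdilution in cation-adjusted Mueller-Hinton broth (plus 50 mg/liter Ca2+ for daptomycin), with versus without 1 mg/ml pulmonary surfactant (Survanta). Reported as the median and range of activity ratios from two separate experiments.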

Streptococcus pneumoniae [4] = test: Ratio of antibacterial activity against Streptococcus pneumoniae ATCC 49619 in presence of 1 mg/ml pulmonar surfactant and 50 mg/liter Ca2+ to antibacterial against Streptococcus pneumoniae ATCC 49619; type: functional; summary of the method: as §2
Staphylococcus aureus [5] = test: Antibacterial activity against methicillin-resistant Staphylococcus aureus ATCC 33591 by standard checkerboard method in presence of 0.2 to 1 mg/ml pulmonar surfactant; type: functional, organism-based; summary of the method: as §1
Streptococcus pneumoniae [6] = test: Antibacterial activity against Streptococcus pneumoniae ATCC 49619 by standard checkerboard method in presence of 0.2 to 1 mg/ml pulmonar surfactant; type: functional, organism-based; summary of the method: as §2
[7] = Drug level in alveolar macrophage of healthy human undergoing fiber-optic bronchoscopy at 10 mg/kg, iv once daily for 3 days measured at 24 after start of infusion by validated liquid chromatography; type: ADME, organism-based; set-up: dose 10 mg/kg, route intravenous; conditions: alveolar macrophages, read-out: Drug uptake
[8] = Plasma concentration in healthy human undergoing fiber-optic bronchoscopy at 10 mg/kg, iv once daily for 3 days measured at 12 hrs after start of infusion by validated liquid chromatography; type: ADME, organism-based; set-up: dose 10 mg/kg, route intravenous
[9] = Plasma concentration in healthy human undergoing fiber-optic bronchoscopy at 10 mg/kg, iv once daily for 3 days measured at 24 hrs after start of infusion by validated liquid chromatography; type: ADME, organism-based; set-up: dose 10 mg/kg, route intravenous
[10] = Ratio of drug level in alveolar macrophage to plasma of healthy human undergoing fiber-optic bronchoscopy at 10 mg/kg, iv once daily for 3 days measured at 12 hrs after start of infusion; conditions: alveolar macrophages / plasma
[11] = Ratio of drug level in alveolar macrophage to plasma of healthy human undergoing fiber-optic bronchoscopy at 10 mg/kg, iv once daily for 3 days measured at 24 hrs after start of infusion; conditions: alveolar macrophages / plasma
Staphylococcus aureus [12] = test: Antibacterial activity against methicillin-resistant Staphylococcus aureus ATCC 33591 by CLSI broth microdilution method; type: functional
Summary of the method: (§3)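 MICs by CLSI reference broth microdilution in cation-adjusted Mueller-Hinton broth. For daptomycin testing, the medium was supplemented with 50 mg/liter Ca2+.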

Homo sapiens [13] = test: Toxicity in healthy human at 10 mg/kg, iv once daily for 3 days by clinical laboratory test; type: organism-based; set-up: dose 10 mg/kg, route intravenous; conditions: in vivo, 72 h
Summary of the method: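 Safety monitored by physical examinations, electrocardiographs and clinical laboratory tests (hematology, serum chemistry, urinalysis) at screening and specified times during 3 days of 10 mg/kg 1-h IV infusions.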

Homo sapiens [14] = test: Toxicity in healthy human assessed as pulmonar inflammation at 10 mg/kg, iv once daily for 3 days; type: organism-based; set-up: dose 10 mg/kg, route intravenous; conditions: in vivo, 72 h
Homo sapiens [15] = test: Toxicity in healthy human assessed as pulmonar infection at 10 mg/kg, iv once daily for 3 days; type: organism-based; set-up: dose 10 mg/kg, route intravenous; conditions: in vivo, 72 h
[16] = AUC (0 to 24) in epithelial lining fluid of healthy human at 10 mg/kg, iv once daily for 3 days; type: ADME, organism-based; set-up: time < 24 hr, dose 10 mg/kg, route intravenous; conditions: in vivo, 24 h
Mus musculus = test: fAUC (0 to 24) in mouse pneumonia model at 40 mg/kg; type: ADME, organism-based; set-up: dose 40 mg/kg; conditions: in vivo
Homo sapiens [17] = test: Toxicity in healthy human at 10 mg/kg/day infused over 1 hr; type: organism-based; conditions: in vivo
Staphylococcus aureus [18] = test: Antibacterial activity against methicillin-resistant Staphylococcus aureus; type: functional
Staphylococcus aureus [19] = test: Antibacterial activity against methicillin-susceptible Staphylococcus aureus; type: functional; summary of the method: as §3
Streptococcus pneumoniae [20] = test: Antibacterial activity against […] Streptococcus pneumoniae; type: functional; summary of the method: as §3
[21] = Cmax in healthy human at 10 mg/kg, iv once daily for 3 days measured at 24 after start of infusion; type: ADME, organism-based; set-up: dose 10 mg/kg, route intravenous; conditions: in vivo
Summary of the method: (§4)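 Plasma from healthy adults given 10 mg/kg IV over 60 min daily for 3 days, sampled before infusions 1 and 3 and 1, 2, 4, 6, 8, 12, 24 h after the third; validated LC-MS/MS (LLOQ 0.25 μg/ml). Noncompartmental analysis: Cmax, Tmax, Cmin observed; AUC0-24 linear trapezoidal; kel by log-linear regression; t1/2 = 0.693/kel; CL = dose/AUC0-24.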

[22] = Tmax in healthy human at 10 mg/kg, iv once daily for 3 days measured at 24 after start of infusion; type: ADME, organism-based; set-up: dose 10 mg/kg, route intravenous; conditions: in vivo; summary of the method: as §4
[23] = Terminal half life in healthy human at 10 mg/kg, iv once daily for 3 days measured at 24 after start of infusion; type: ADME, organism-based; set-up: dose 10 mg/kg, route intravenous; conditions: in vivo, read-out: beta t1/2 (converted); summary of the method: as §4
[24] = Clearance at steady state in healthy human at 10 mg/kg, iv once daily for 3 days measured at 24 after start of infusion; type: ADME, organism-based; set-up: dose 10 mg/kg, route intravenous; conditions: in vivo, read-out: CLss (converted); summary of the method: as §4
[25] = Mean residence time in healthy human at 10 mg/kg, iv once daily for 3 days measured at 24 after start of infusion; type: ADME, organism-based; set-up: dose 10 mg/kg, route intravenous; conditions: in vivo; summary of the method: as §4
[26] = Cmin in healthy human at 10 mg/kg, iv once daily for 3 days measured at 24 after start of infusion; type: ADME, organism-based; set-up: dose 10 mg/kg, route intravenous; conditions: in vivo, read-out: Cmin; summary of the method: as §4
[27] = Drug level in epithelial lining fluid of healthy human undergoing fiber-optic bronchoscopy at 10 mg/kg, iv once daily for 3 days measured at 8 hrs after start of infusion by validated liquid chromatography; type: ADME, organism-based; set-up: dose 10 mg/kg, route intravenous; conditions: read-out: Drug uptake
[28] = Drug level in epithelial lining fluid of healthy human undergoing fiber-optic bronchoscopy at 10 mg/kg, iv once daily for 3 days measured at 24 hrs after start of infusion by validated liquid chromatography; type: ADME, organism-based; set-up: dose 10 mg/kg, route intravenous; conditions: read-out: Drug uptake
[29] = Drug level in alveolar macrophage of healthy human undergoing fiber-optic bronchoscopy at 10 mg/kg, iv once daily for 3 days measured at 8 hrs after start of infusion by validated liquid chromatography; type: ADME, organism-based; set-up: dose 10 mg/kg, route intravenous; conditions: alveolar macrophages, read-out: Drug uptake
[30] = Drug level in alveolar macrophage of healthy human undergoing fiber-optic bronchoscopy at 10 mg/kg, iv once daily for 3 days measured at 12 after start of infusion by validated liquid chromatography; type: ADME, organism-based; set-up: dose 10 mg/kg, route intravenous; conditions: alveolar macrophages, read-out: Drug uptake
Streptococcus pneumoniae [31] = test: Antibacterial activity against Streptococcus pneumoniae
Homo sapiens [32] = test: Plasma protein binding in healthy human undergoing fiber-optic bronchoscopy at 10 mg/kg, iv once daily for 3 days; conditions: read-out: PPB (converted)

With CCCCCCCCCC(=O)N[C@@H](Cc1c[nH]c2ccccc12)C(=O)N[C@H](CC(N)=O)C(=O)N[C@@H](CC(=O)O)C(=O)N[C@@H]1C(=O)NCC(=O)N[C@@H](CCCN)C(=O)N[C@@H](CC(=O)O)C(=O)N[C@H](C)C(=O)N[C@@H](CC(=O)O)C(=O)NCC(=O)N[C@H](CO)C(=O)N[C@@H]([C@H](C)CC(=O)O)C(=O)N[C@@H](CC(=O)c2ccccc2N)C(=O)O[C@@H]1C the Activity (Staphylococcus aureus [1]) was “inactive”, the Activity (Streptococcus pneumoniae [2]) was “inactive” and the Ratio (Staphylococcus aureus [3]) was 32. The Ratio (Streptococcus pneumoniae [4]) was 128.

In the case of CN[C@H](CC(C)C)C(=O)N[C@H]1C(=O)N[C@@H](CC(N)=O)C(=O)N[C@H]2C(=O)N[C@H]3C(=O)N[C@H](C(=O)N[C@H](C(=O)O)c4cc(O)cc(O)c4-c4cc3ccc4O)[C@H](O)c3ccc(c(Cl)c3)Oc3cc2cc(c3O[C@@H]2O[C@H](CO)[C@@H](O)[C@H](O)[C@H]2O[C@H]2C[C@](C)(N)[C@H](O)[C@H](C)O2)Oc2ccc(cc2Cl)[C@H]1O, the Activity (Staphylococcus aureus [5]) is reported as “Active” and the Activity (Streptococcus pneumoniae [6]) is reported as “Active”.

With CO/N=C(\C(=O)N[C@@H]1C(=O)N2C(C(=O)O)=C(CSc3nc(=O)c(O)nn3C)CS[C@H]12)c1csc(N)n1 the Activity (Staphylococcus aureus [5]) was “Active” and the Activity (Streptococcus pneumoniae [6]) was “Active”.

CCCCCCCCCCNCCN[C@@]1(C)C[C@H](O[C@H]2[C@H](Oc3c4cc5cc3Oc3ccc(cc3Cl)[C@@H](O)[C@@H](NC(=O)[C@@H](CC(C)C)NC)C(=O)N[C@@H](CC(N)=O)C(=O)N[C@H]5C(=O)N[C@H]3C(=O)N[C@H](C(=O)N[C@H](C(=O)O)c5cc(O)c(CNCP(=O)(O)O)c(O)c5-c5cc3ccc5O)[C@H](O)c3ccc(c(Cl)c3)O4)O[C@H](CO)[C@@H](O)[C@@H]2O)O[C@@H](C)[C@H]1O [TELAVANCIN] showed a concentration at 72 h [7] of 42000 ng/mL, a concentration at 12 h [8] of 22900 ng/mL and a concentration at 24 h [9] of 7280 ng/mL. The Kp at 12 h [10] was 1.93, the Kp at 24 h [11] was 6.67 and the Activity (Staphylococcus aureus [12]) was 0.5 µg/mL. The Activity (Staphylococcus aureus [5]) was “Active”, the Activity (Streptococcus pneumoniae [6]) was “Active” and the Activity (Homo sapiens [13]) was “Non-toxic”. The Activity (Homo sapiens [14]) was “Non-toxic”, the Activity (Homo sapiens [15]) was “Non-toxic” and the AUC [16] was 45 µg/h/mL. The fAUC (Mus musculus) was 52.3 µg/h/mL, the Activity (Homo sapiens [17]) was “Non-toxic” and the MIC90 (Staphylococcus aureus [18]) was 0.5 µg/mL (≈ 0.285 µM). For the same compound, the MIC90 (Staphylococcus aureus [19]) was 0.5 µg/mL (≈ 0.285 µM), the MIC90 (Streptococcus pneumoniae [20]) was 0.03 µg/mL (≈ 0.0171 µM) and the Cmax [21] was 116000 ng/mL. For the same compound, the Tmax [22] was 1 h, the half-life [23] was 7.41 h and the clearance [24] was 0.217 mL/min/kg. It also gave an MRT [25] of 9.42 h, a concentration at 72 h [26] of 8110 ng/mL and a concentration at 8 h [27] of 3700 ng/mL. It also gave a concentration at 24 h [28] of 900 ng/mL, a concentration at 8 h [29] of 19000 ng/mL and a concentration at 72 h [30] of 45000 ng/mL. It also gave an MIC90 (Streptococcus pneumoniae [31]) of 0.03 µg/mL (≈ 0.0171 µM) and a fraction unbound at 72 h (Homo sapiens [32]) of 0.1.
